As a reminder, the inhibition is the percentage by which the read-out fell short of the control. One may read the IC50 as the concentration at which inhibition is half-maximal. Broadly, the Ki is a measure of affinity in units of concentration, obtained from inhibition or displacement.

This note sets out measurements from ChEMBL document CHEMBL4257453, “Identification of karanjin isolated from the Indian beech tree as a potent CYP1 enzyme inhibitor with cellular efficacy via screening of a natural product repository” (Medchemcomm, 2018).

The target in data set [1] is CYP2C9 (Homo sapiens, UniProt P11712). Put plainly: Inhibition of recombinant human CYP2C9 expressed in baker's yeast-derived microsomes (Sacchrosomes) at 10 uM using 3-cyano-7-ethoxycoumarin substrate by EROD assay relative to control. The conditions noted are these: probe 3-cyano-7-ethoxycoumarin. It counts as ADME. An outline of the steps: (§1)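 Yeast microsomes carrying recombinant CYP (Sacchrosomes). […] Substrates per isoform are 7-ethoxyresorufin, 3-cyano-7-ethoxycoumarin, EOMCC or dibenzylfluorescein, read as endpoint fluorescence. Background from compound-only wells without enzyme is subtracted. Independent triplicate runs; α-naphthoflavone positive control.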

In data set [2] the target is T1, CYP1A1 (Homo sapiens, UniProt P04798).
T1 sequence (P04798 whole entry): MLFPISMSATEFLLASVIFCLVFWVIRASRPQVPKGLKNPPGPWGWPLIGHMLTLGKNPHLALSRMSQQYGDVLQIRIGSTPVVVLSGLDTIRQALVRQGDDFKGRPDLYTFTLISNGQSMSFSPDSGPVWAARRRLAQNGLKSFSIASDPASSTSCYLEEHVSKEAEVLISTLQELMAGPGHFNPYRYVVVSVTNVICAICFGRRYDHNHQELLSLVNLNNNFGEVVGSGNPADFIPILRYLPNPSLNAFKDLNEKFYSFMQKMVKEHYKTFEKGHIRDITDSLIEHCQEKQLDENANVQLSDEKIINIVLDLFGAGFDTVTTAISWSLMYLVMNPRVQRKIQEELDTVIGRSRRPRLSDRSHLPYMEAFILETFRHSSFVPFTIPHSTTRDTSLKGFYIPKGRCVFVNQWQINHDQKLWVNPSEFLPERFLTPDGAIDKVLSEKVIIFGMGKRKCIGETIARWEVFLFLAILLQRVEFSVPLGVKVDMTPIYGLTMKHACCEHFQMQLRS
As to the kind of experiment: Inhibition of human recombinant CYP1A1 expressed in HEK293 cells at 10 uM using 7-ethoxyresorufin substrate preincubated for 30 mins followed by substrate addition and measured after 60 mins by fluorescence assay relative to control. Particulars: HEK293 cells expressing human recombinant CYP1A1, probe 7-ethoxyresorufin. It counts as cell-based. The gist of the method: (§2)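 HEK293 cells adapted to suspension and transiently transfected with pcDNA3.1 plasmids carrying the individual CYP; 100×10^3 cells per well in triplicate. […] Fluorogenic substrate is then added at 5 μM and fluorescence read for 60 min.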

Data set [3] has as its target CYP3A4 (Homo sapiens, UniProt P08684). As to the kind of experiment: Inhibition of recombinant human CYP3A4 expressed in baker's yeast-derived microsomes (Sacchrosomes) at 10 uM using dibenzylfluorescein substrate by EROD assay relative to control. It counts as ADME. The conditions noted are these: probe dibenzylfluorescein. The gist of the method: as §1
Data set [4] deals with T2, Cytochrome P450 1A2 (Homo sapiens, UniProt P05177).
T2 sequence (P05177 whole entry): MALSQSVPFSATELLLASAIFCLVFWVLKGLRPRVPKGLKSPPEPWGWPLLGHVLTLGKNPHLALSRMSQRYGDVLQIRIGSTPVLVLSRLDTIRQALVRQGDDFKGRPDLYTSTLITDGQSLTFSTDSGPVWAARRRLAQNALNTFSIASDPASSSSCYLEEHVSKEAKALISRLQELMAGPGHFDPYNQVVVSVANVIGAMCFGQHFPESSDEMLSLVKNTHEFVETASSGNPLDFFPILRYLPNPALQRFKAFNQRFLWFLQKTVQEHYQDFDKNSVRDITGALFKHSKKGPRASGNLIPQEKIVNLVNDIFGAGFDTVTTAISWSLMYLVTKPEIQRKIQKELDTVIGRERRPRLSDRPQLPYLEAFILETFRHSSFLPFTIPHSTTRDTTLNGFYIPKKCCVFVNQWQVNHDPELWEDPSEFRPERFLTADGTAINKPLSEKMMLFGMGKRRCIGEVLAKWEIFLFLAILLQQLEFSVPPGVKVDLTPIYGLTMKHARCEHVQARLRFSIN
Put plainly: Inhibition of human recombinant CYP1A2 expressed in HEK293 cells using 3-cyano-7-ethoxycoumarin substrate preincubated for 30 mins followed by substrate addition and measured after 60 mins by fluorescence assay relative to control. It counts as ADME, cell-based. An outline of the steps: as §2

Data set [5] has as its target T1, CYP1A1. As to the kind of experiment: Inhibition of recombinant human CYP1A1 expressed in baker's yeast-derived microsomes (Sacchrosomes) at 10 uM using 7-ethoxyresorufin substrate by EROD assay relative to control. The conditions noted are these: probe 7-ethoxyresorufin. The gist of the method: (§3)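 Yeast microsomes carrying recombinant CYP (Sacchrosomes). Substrates per isoform are 7-ethoxyresorufin, 3-cyano-7-ethoxycoumarin, EOMCC or dibenzylfluorescein, read as endpoint fluorescence. Background from compound-only wells without enzyme is subtracted. Independent triplicate runs; α-naphthoflavone positive control.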

Data set [6] addresses Cytochrome P450 2D6 (Homo sapiens, UniProt P10635). Put plainly: Inhibition of human recombinant CYP2D6 expressed in HEK293 cells using 7-ethoxy-methyloxy-3-cyanocoumarin substrate substrate preincubated for 30 mins followed by substrate addition and measured after 60 mins by fluorescence assay relative to control. It counts as ADME, cell-based. The gist of the method: as §2

Data set [7] concerns the target Cytochrome P450 2C9 (Homo sapiens, UniProt P11712). Put plainly: Inhibition of human recombinant CYP2C9 expressed in HEK293 cells using 3-cyano-7-ethoxycoumarin substrate substrate preincubated for 30 mins followed by substrate addition and measured after 60 mins by fluorescence assay relative to control. It counts as ADME, cell-based. The gist of the method:
as §2

For data set [8], the target named is T3, CYP1B1 (Homo sapiens, UniProt Q16678).
T3 sequence (Q16678 whole entry): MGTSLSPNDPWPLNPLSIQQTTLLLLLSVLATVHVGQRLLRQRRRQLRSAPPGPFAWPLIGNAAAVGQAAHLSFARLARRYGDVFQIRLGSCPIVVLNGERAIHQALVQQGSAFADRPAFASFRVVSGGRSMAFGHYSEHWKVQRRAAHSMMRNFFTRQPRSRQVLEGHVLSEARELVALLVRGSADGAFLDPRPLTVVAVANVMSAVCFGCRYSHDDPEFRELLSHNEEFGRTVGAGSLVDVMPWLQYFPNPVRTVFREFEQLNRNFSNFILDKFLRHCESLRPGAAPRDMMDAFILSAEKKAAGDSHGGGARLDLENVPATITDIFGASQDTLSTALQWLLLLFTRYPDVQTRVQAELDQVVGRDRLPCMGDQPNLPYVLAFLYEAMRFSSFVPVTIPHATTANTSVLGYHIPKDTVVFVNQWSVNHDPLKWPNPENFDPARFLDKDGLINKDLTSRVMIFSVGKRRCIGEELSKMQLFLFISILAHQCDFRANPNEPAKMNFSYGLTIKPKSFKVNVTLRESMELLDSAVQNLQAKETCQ
Put plainly: Inhibition of recombinant human CYP1B1 expressed in baker's yeast-derived microsomes (Sacchrosomes) at 10 uM using 7-ethoxyresorufin substrate by EROD assay relative to control. It counts as ADME. The conditions noted are these: probe 7-ethoxyresorufin. An outline of the steps:
as §1

Data set [9] addresses Cytochrome P450 2C19 (Homo sapiens, UniProt P33261). As to the kind of experiment: Inhibition of human recombinant CYP2C19 expressed in HEK293 cells using 3-cyano-7-ethoxycoumarin substrate substrate preincubated for 30 mins followed by substrate addition and measured after 60 mins by fluorescence assay relative to control. It counts as ADME, cell-based. An outline of the steps:
as §2

Data set [10] concerns the target T4, CYP1A2 (Homo sapiens, UniProt P05177).
T4 sequence (P05177 whole entry): T2 sequence (P05177 whole entry)
As to the kind of experiment: Inhibition of recombinant human CYP1A2 expressed in baker's yeast-derived microsomes (Sacchrosomes) at 10 uM using 3-cyano-7-ethoxycoumarin substrate by EROD assay relative to control. It counts as ADME. Particulars: probe 3-cyano-7-ethoxycoumarin. The gist of the method:
as §3

In data set [11] the target is CYP2D6 (Homo sapiens, UniProt P10635). Put plainly: Inhibition of recombinant human CYP2D6 expressed in baker's yeast-derived microsomes (Sacchrosomes) at 10 uM using 7-ethoxy-methyloxy-3-cyanocoumarin substrate by EROD assay relative to control. It counts as ADME. The conditions noted are these: probe 7-ethoxy-methyloxy-3-cyanocoumarin. An outline of the steps: as §1

The target of data set [12] is CYP2C19 (Homo sapiens, UniProt P33261). As to the kind of experiment: Inhibition of recombinant human CYP2C19 expressed in baker's yeast-derived microsomes (Sacchrosomes) at 10 uM using 3-cyano-7-ethoxycoumarin substrate by EROD assay relative to control. It counts as ADME. Particulars: probe 3-cyano-7-ethoxycoumarin. The gist of the method: as §1
In data set [13] the target is T5, Cytochrome P450 1B1 (Homo sapiens, UniProt Q16678).
T5 sequence (Q16678 whole entry): T3 sequence (Q16678 whole entry)
Put plainly: Inhibition of human recombinant CYP1B1 expressed in HEK293 cells using 7-ethoxyresorufin substrate substrate preincubated for 30 mins followed by substrate addition and measured after 60 mins by fluorescence assay relative to control. It counts as ADME, cell-based. The gist of the method:
as §2

Data set [14] addresses T6, Cytochrome P450 1A1 (Homo sapiens, UniProt P04798).
T6 sequence (P04798 whole entry): T1 sequence (P04798 whole entry)
As to the kind of experiment: Inhibition of human recombinant CYP1A1 expressed in HEK293 cells using 7-ethoxyresorufin substrate preincubated for 30 mins followed by substrate addition and measured after 60 mins by fluorescence assay relative to control. It counts as cell-based. The gist of the method: as §2

In data set [15] the target is Cytochrome P450 3A4 (Homo sapiens, UniProt P08684). As to the kind of experiment: Inhibition of human recombinant CYP3A4 expressed in HEK293 cells using dibenzylfluorescein substrate substrate preincubated for 30 mins followed by substrate addition and measured after 60 mins by fluorescence assay relative to control. It counts as ADME, cell-based. An outline of the steps:
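HEK293 cells adapted to suspension and transiently transfected with pcDNA3.1 plasmids carrying the individual CYP; 100×10^3 cells per well in triplicate. Fluorogenic substrate is then added at 5 μM and fluorescence read for 60 min.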

Structures are written as SMILES. A value given as a limit tells only on which side of the number the result lay.

Cytochrome P450 2C19, sequence (P33261 whole entry): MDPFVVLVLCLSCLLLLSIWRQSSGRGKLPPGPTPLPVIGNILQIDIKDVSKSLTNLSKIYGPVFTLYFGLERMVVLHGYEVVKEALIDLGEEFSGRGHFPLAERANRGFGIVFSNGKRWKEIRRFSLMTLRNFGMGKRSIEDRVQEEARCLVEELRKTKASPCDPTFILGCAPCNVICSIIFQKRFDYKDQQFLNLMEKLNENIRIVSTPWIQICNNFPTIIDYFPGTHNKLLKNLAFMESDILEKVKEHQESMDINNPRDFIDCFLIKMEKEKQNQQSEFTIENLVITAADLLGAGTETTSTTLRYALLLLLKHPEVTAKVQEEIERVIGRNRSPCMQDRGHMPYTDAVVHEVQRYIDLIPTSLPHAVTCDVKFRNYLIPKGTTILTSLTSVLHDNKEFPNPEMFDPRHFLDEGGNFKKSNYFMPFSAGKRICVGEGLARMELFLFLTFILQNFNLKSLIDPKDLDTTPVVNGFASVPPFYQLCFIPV
CYP2C19, sequence (P33261 whole entry): as above
CYP3A4, sequence (P08684 whole entry): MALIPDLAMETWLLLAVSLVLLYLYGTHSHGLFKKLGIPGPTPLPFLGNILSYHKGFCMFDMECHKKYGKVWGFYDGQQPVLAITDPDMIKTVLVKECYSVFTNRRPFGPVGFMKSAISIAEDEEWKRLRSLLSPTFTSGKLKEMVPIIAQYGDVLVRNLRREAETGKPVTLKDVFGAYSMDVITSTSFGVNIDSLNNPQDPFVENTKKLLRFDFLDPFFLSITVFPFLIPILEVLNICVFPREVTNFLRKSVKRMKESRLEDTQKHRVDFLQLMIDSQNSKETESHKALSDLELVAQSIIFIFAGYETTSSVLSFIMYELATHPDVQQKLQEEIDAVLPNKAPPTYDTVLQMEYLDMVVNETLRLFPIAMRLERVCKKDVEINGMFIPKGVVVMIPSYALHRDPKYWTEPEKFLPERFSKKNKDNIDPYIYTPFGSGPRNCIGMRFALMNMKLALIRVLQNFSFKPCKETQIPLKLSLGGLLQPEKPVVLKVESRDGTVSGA
CYP2D6, sequence (P10635 whole entry): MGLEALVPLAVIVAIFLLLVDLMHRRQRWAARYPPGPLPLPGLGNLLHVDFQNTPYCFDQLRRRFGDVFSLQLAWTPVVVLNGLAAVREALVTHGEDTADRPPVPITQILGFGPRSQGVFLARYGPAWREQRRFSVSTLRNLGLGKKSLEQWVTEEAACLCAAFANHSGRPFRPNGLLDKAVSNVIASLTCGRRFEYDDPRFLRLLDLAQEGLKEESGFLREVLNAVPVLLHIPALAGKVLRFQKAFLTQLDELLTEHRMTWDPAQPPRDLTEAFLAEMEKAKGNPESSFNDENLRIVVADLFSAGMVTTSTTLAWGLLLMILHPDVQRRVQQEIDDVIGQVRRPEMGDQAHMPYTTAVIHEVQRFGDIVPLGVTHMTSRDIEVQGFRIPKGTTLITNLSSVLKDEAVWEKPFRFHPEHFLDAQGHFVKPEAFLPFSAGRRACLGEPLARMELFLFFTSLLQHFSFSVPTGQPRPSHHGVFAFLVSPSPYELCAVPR
Cytochrome P450 2D6, sequence (P10635 whole entry): as above
Cytochrome P450 2C9, sequence (P11712 whole entry): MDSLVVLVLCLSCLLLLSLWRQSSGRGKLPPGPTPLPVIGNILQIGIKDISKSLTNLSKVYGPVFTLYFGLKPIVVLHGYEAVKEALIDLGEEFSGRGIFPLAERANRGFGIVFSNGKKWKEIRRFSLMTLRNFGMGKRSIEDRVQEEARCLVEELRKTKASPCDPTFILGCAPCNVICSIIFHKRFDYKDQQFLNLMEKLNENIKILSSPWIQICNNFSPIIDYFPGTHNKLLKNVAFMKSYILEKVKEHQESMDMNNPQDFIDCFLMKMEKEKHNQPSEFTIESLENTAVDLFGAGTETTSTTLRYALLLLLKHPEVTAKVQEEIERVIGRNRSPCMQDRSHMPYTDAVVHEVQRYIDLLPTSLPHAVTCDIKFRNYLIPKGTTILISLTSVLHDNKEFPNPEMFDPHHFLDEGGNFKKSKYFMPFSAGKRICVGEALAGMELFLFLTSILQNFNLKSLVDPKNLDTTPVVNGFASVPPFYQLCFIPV
CYP2C9, sequence (P11712 whole entry, canonical isoform): as the sequence (P11712 whole entry) above
Cytochrome P450 3A4, sequence (P08684 whole entry): as the sequence (P08684 whole entry) above

On to `COc1c2occc2c(OC)c2c(=O)cc(C)oc12` [KHELLIN], for which the inhibition at 10 µM in data set [1] came to 12%; in data set [3], 11%; in [5], 92%; in data set [8] it was 5%; in data set [10], 99%; in [11], 8%. Further, the inhibition at 10 µM in data set [12] came out at 8%. In addition, in data set [2], the inhibition at 1 h, 10 µM was 75%. The IC50 in data set [4] was 0.04 µM; in [6] it was more than 10 µM; in [7], more than 10 µM; in data set [9] it was more than 10 µM; in data set [13], 34.6 µM; in [14] it was 4.02 µM. Further, the Ki in data set [4] was found to be 0.031 µM; in [14], 3.8 µM.

`COc1ccc2cc3[n+](cc2c1OC)CCc1cc2c(cc1-3)OCO2` [BERBERINE CHLORIDE]: the inhibition at 10 µM in data set [5] came to 48%.

As for `O=C(/C=C/C=C/c1ccc2c(c1)OCO2)N1CCCCC1` [PIPERINE], the inhibition at 10 µM in data set [5] is 42%.

Turning to `O=c1ccc2cc3ccoc3cc2o1` [PSORALEN], the inhibition at 10 µM in [5] came to 69%.

With `Cc1c(O)c2c(c(C(=O)/C=C/c3ccccc3)c1O)OC(C)(C)C=C2`, in data set [5], the inhibition at 10 µM was found to be 52%.

Regarding `O=c1cc(-c2ccc(O)cc2)oc2c([C@@H]3O[C@H](CO)[C@@H](O)[C@H](O)[C@H]3O)c(O)cc(O)c12` [VITEXIN], the inhibition at 10 µM in data set [5] was determined as 42%.

As to `CC1=C(CO)C(=O)O[C@@H]([C@@H](C)[C@H]2CC[C@H]3[C@@H]4C[C@H]5O[C@]56[C@@H](O)C=CC(=O)[C@]6(C)[C@H]4CC[C@]23C)C1` [WITHAFERIN A], the inhibition at 10 µM in [5] came to 50%.

With `O=c1ccc2ccc3occc3c2o1` [ANGELICIN], the inhibition at 10 µM in data set [5] stood at 80%.

With `CC1=CC(=O)c2c(O)cccc2C1=O` [PLUMBAGIN], the inhibition at 10 µM in data set [1] was 11%; in data set [3] it was 15%; in data set [8], 40%; in [10], 55%; in data set [11], 10%; in [12], 12%. For the same compound, in [2], the inhibition at 1 h, 10 µM worked out at 86%. The IC50 in data set [4] was 2.46 µM; in [6], more than 10 µM; in data set [7], more than 10 µM; in data set [9], more than 10 µM; in [15], more than 10 µM; in data set [13], 6.15 µM. In addition, in [14], the IC50 is 2.77 µM. Besides, the values for the Ki in data set [4] and in data set [14] were 2.36 µM and 2.56 µM, respectively.

For `CC1(C)O[C@H]1COc1c2ccoc2cc2oc(=O)ccc12` [OXYPEUCEDANIN], in data set [5], the inhibition at 10 µM is 56%.
